Source: ChEMBL document CHEMBL5247635 (Eur J Med Chem, 2022)
Calls of active or inactive are those of the source. No cut-off for these calls is given here.

Assays:
[1] = Selectivity index, ratio of CC50 for human HepG2 cells to EC50 for Leishmania infantum MCAN/ES/89/IPZ229/1/89 axenic amastigotes; assay type: toxicity; details: read-out: Ratio CC50/EC50
[2] = Cytotoxicity against human HepG2 cells assessed as reduction in cell proliferation treated for 24 hrs by crystal violet staining based analysis; assay type: toxicity
[3] = target: T1, Trypanothione reductase (Leishmania infantum, UniProt A4HSF7); experiment: Disruption of HIS-FLAG-tagged recombinant Leishmania infantum TryR dimerization expressed in Escherichia coli Rossetta BL21 (DE3) cells incubated for 16 hrs by ELISA analysis
T1 sequence (A4HSF7 whole entry): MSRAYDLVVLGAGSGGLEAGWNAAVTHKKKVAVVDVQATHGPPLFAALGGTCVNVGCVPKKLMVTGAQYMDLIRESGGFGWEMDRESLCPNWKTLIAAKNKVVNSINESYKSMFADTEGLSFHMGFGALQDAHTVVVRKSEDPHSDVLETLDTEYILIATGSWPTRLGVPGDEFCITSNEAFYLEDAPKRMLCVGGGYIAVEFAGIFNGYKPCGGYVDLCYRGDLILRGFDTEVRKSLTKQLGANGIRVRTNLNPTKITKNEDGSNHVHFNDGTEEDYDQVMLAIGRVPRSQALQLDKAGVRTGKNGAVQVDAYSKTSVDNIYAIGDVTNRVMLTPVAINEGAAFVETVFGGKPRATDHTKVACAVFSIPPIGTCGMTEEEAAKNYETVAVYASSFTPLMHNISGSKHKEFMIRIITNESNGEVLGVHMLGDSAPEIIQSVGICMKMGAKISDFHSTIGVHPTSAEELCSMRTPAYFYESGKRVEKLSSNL
How it was run: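 400 nM HIS-FLAG-tagged LiTryR (co-purified with HIS-tagged LiTryR as heterodimer) incubated with compound (3.1–75 μM) in 50 mM Tris pH 8.0, 300 mM NaCl, 16 h, 37 °C with vigorous shaking; centrifuged, supernatant captured on α-FLAG plates, detected with HRP-α-HIS antibody and o-phenylenediamine, A490. Signal normalized to DMSO; IC50 by nonlinear regression; triplicate, three independent experiments.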

[4] = target: T1, Trypanothione reductase; experiment: Inhibition of HIS-tagged recombinant Leishmania infantum TryR oxidoreductase activity expressed in Escherichia coli in the presence of NADPH by spectrophotometry based DTNB-coupled assay
How it was run: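 HIS-tagged LiTryR was used in a DTNB-coupled assay at 26 °C. Buffer: 40 mM HEPES pH 7.5, 1 mM EDTA, 30 µM NADP+, 25 µM DTNB, 150 µM NADPH, 1.75% DMSO. Standard runs used 1 µM TS2 and 7 nM enzyme; cross-species runs used 50 µM TS2 and 0.5 nM enzyme. Started with NADPH + TS2; TNB read at 412 nm. Compounds were screened at 75 µM first. Three independent experiments.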

[5] = tested on: Leishmania infantum; experiment: Antileishmanial activity against Leishmania infantum MCAN/ES/89/IPZ229/1/89 axenic amastigotes assessed as reduction in parasite viability treated for 24 hrs by PI staining based flow cytometry; assay type: functional, organism-based; details: MCAN/ES/89/IPZ229/1/89, 24 h
How it was run: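 Axenic amastigotes were seeded from log-phase cultures at 10^5 parasites/mL in M199-based medium at pH 5.4. They were derived from promastigotes by 3 days at 37 °C. Compounds at 2.3–75 µM for 24 h at 37 °C. Viability read by propidium iodide flow cytometry. EC50 ± SE from three independent experiments, each in triplicate.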

[6] = Cytotoxicity against human HepG2 cells assessed as reduction in cell proliferation measured after 72 hrs by crystal violet staining based analysis; assay type: toxicity
[7] = Selectivity index, ratio of CC50 for human HepG2 cells to EC50 for GFP-expressing Leishmania infantum intracellular amastigotes infected in human THP-1 derived macrophage cells; assay type: toxicity, cell-based; details: read-out: Ratio CC50/EC50
[8] = tested on: Leishmania infantum; experiment: Antileishmanial activity against GFP-expressing Leishmania infantum intracellular amastigotes infected in human THP-1 derived macrophage cells assessed as reduction in parasite viability measured for 72 hrs by resazurin/alamar blue fluorometric assay; assay type: functional, organism-based
How it was run: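 Human THP-1-derived macrophages infected with GFP-expressing L. infantum amastigotes; compounds at 2.3–75 µM, infected cells monitored for 72 h. EC50 ± SE from three independent experiments.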

[9] = Thermodynamic aqueous solubility of compound at 25 degreeC measured after 24 hrs by HPLC analysis; assay type: physicochemical; details: buffer, read-out: Therm_solubility
How it was run: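 Excess compound was suspended in water (pH 5.5), sonicated 10 min, equilibrated overnight at room temperature, and centrifuged. Supernatant was diluted and quantified by HPLC (UV 254 nm) against a five-point standard curve (10–500 µM).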

[10] = tested on: Leishmania infantum; experiment: Antileishmanial activity against H2O2-induced Leishmania infantum promastigotes assessed as reduction in non-protein thiol content at 5 mM treated for 72 hrs by CMF diacetate probe based flow cytometry relative to control; assay type: functional; parameters: scale not given: the % may be the effect or the level left
How it was run: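 Promastigotes grown in RPMI-1640 with 10% FCS and 25 mM HEPES pH 7.2 at 26 °C. Treatments were 75 µM for 1 h, 5 mM BSO for 72 h, or both combined; vehicle served as control. Some parasites were also H2O2-treated. Non-protein thiols read by flow cytometry as CMF diacetate green fluorescence in PI-excluding live parasites. Means of nine independent experiments with 99.0% confidence intervals.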

[11] = tested on: Leishmania infantum; experiment: Antileishmanial activity against Leishmania infantum promastigotes assessed as reduction in parasite growth at 5 mM treated for 72 hrs; assay type: functional, organism-based
[12] = target: Trypanothione reductase (Trypanosoma brucei brucei, UniProt P39051); experiment: Inhibition of HIS-tagged recombinant Trypanosoma brucei TryR oxidoreductase activity expressed in Escherichia coli in the presence of NADPH by spectrophotometry based DTNB-coupled assay
Trypanothione reductase (Trypanosoma brucei brucei, UniProt P39051), sequence (P39051 whole entry): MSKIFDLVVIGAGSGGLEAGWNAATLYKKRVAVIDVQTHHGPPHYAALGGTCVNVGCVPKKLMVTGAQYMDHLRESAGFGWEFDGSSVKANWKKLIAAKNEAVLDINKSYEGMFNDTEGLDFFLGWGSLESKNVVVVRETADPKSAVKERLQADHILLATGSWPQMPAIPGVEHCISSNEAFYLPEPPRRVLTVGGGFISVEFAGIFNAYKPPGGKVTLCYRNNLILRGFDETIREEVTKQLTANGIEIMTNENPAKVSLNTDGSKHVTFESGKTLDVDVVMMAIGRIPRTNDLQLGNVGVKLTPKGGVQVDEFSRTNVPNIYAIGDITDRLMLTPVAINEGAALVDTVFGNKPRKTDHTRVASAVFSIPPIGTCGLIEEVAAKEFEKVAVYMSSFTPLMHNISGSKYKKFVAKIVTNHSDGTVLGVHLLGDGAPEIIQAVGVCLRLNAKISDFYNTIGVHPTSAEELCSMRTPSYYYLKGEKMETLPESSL
How it was run: (§1)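 HIS-tagged TryR from each species was expressed in E. coli. Activity was read by DTNB-coupled assay at 26 °C in 40 mM HEPES pH 7.5, 1 mM EDTA, 30 µM NADP+, 25 µM DTNB, 150 µM NADPH, 1.75% DMSO. Conditions were 50 µM TS2 and 0.5 nM enzyme; reaction started with NADPH + TS2. TNB absorbance at 412 nm. Three independent experiments.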

[13] = target: Trypanothione reductase (Trypanosoma congolense, UniProt P13110); experiment: Inhibition of HIS-tagged recombinant Trypanosoma congolense TryR oxidoreductase activity expressed in Escherichia coli in the presence of NADPH by spectrophotometry based DTNB-coupled assay; how it was run: as §1
Trypanothione reductase (Trypanosoma congolense, UniProt P13110), sequence (P13110 whole entry): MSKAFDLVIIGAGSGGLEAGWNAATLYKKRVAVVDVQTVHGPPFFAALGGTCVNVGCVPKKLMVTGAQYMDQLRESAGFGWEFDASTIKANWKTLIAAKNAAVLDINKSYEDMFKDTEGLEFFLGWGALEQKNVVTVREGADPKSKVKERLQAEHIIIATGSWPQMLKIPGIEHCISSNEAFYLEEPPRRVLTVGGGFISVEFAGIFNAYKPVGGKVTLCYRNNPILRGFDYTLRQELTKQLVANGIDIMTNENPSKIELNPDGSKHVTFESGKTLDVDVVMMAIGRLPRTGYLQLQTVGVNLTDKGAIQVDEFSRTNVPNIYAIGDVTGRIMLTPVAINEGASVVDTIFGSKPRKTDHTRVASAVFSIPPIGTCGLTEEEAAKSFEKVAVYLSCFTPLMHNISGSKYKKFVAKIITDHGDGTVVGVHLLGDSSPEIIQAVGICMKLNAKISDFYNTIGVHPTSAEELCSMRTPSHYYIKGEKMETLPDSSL

[14] = target: T1, Trypanothione reductase; experiment: Competitive inhibition of HIS-FLAG-tagged recombinant Leishmania infantum TryR expressed in Escherichia coli assessed as dissociation constant by SPR assay
[15] = target: Trypanothione reductase (Trypanosoma cruzi, UniProt P28593); experiment: Inhibition of HIS-tagged recombinant Trypanosoma cruzi TryR oxidoreductase activity expressed in Escherichia coli in the presence of NADPH by spectrophotometry based DTNB-coupled assay; how it was run: as §1
Trypanothione reductase (Trypanosoma cruzi, UniProt P28593), sequence (P28593 whole entry): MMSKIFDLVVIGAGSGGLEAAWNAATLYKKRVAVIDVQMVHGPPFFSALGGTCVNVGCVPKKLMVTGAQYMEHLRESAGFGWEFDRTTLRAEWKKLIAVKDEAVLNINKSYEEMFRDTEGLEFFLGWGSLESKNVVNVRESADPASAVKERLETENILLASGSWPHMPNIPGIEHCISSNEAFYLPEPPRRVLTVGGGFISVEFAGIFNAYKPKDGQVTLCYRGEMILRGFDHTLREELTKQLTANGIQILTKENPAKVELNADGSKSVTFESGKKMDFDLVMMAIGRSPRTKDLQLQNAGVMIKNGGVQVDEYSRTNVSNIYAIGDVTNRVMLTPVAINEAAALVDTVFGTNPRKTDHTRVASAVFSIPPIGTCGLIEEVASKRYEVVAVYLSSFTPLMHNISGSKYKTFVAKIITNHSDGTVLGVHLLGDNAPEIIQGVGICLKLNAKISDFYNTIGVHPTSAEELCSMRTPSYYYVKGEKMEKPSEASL

[16] = target: T1, Trypanothione reductase; experiment: Competitive inhibition of HIS-FLAG-tagged recombinant Leishmania infantum TryR expressed in Escherichia coli using TS2 substrate assessed as inhibition constant in the presence of NADPH by spectrophotometry based DTNB-coupled assay

IC50 [3] | IC50 [4] | SMILES | selectivity ratio [1] | CC50 at 24 h [2] | EC50 [5] | CC50 at 72 h [6] | selectivity ratio [7] | EC50 [8] | solubility thermodynamic at 24 h [9] | further results
> 75 µM | 7.8 µM | C[n+]1nn(-c2ccc(-c3nc(CCc4ccc(Oc5ccccc5)cc4)c(-c4ccccc4)s3)c(OCCN3CCNC3=O)c2)cc1CCCCN | 4 | 35.2 µM | 8.9 µM |  |  |  |  | 
> 75 µM | 5.5 µM | COc1cc(-n2cc(CCCCN)[n+](C)n2)ccc1-c1nc(CCc2ccc(-c3ccccc3)cc2)cs1 | 4.7 | 35.9 µM | 7.6 µM |  |  |  |  | 
> 75 µM | 18.3 µM | COc1cc(-n2cc(CCCCN)[n+](C)n2)ccc1-c1nc(CCc2ccccc2)cs1 | > 3.8 | > 75 µM | 20 µM |  |  |  |  | 
 |  | NCCCCc1cn(-c2ccc(-c3nc(-c4ccccc4)c(-c4ccccc4)s3)c(OCCN3CCNC3=O)c2)nn1 |  |  |  | > 75 µM | > 3.1 | 24.2 µM |  | 
 |  | NCCCCc1cn(-c2ccc(-c3nc(CCc4ccccc4)cs3)c(OCCN3CCNC3=O)c2)nn1.O=C(O)C(F)(F)F |  |  |  | 27.8 µM | < 1 | 29.4 µM | 6400 µg/mL | 
 |  | NCCCCc1cn(-c2ccc(-c3nc(CCc4cccc5ccccc45)cs3)c(OCCN3CCNC3=O)c2)nn1.O=C(O)C(F)(F)F |  |  |  | > 29 µM | < 1 | > 75 µM | 2100 µg/mL | 
> 75 µM | 4 µM | C[n+]1nn(-c2ccc(-c3nc(-c4ccc(-c5ccccc5)cc4)c(-c4ccccc4)s3)c(OCCN3CCNC3=O)c2)cc1CCCCN | > 12.3 | > 75 µM | 6.4 µM | 34.5 µM | 2.4 | 14.1 µM |  | 
 |  | NCCCc1cn(-c2ccc(-c3nc(CCc4ccc(-c5ccccc5)cc4)cs3)c(OCCN3CCNC3=O)c2)nn1.O=C(O)C(F)(F)F |  |  |  | 37.3 µM | < 1 | > 75 µM | 2800 µg/mL | 
> 75 µM | 6.8 µM | C[n+]1nn(-c2ccc(-c3nc(CCc4ccc(-c5ccccc5)cc4)c(-c4ccccc4)s3)c(OCCN3CCNC3=O)c2)cc1CCCCN | 7.8 | 46.5 µM | 6 µM | 54.5 µM | 2.2 | 24.2 µM |  | 
 |  | CCCCS(=N)(=O)CCC(N)C(=O)O (racemic) [BUTHIONINE SULFOXIMINE] |  |  |  |  |  |  |  | Activity [10]: 50%; Activity [11]: inactive
> 75 µM | 5.4 µM | C[n+]1nn(-c2ccc(-c3nc(CCC4Cc5ccccc5O4)cs3)c(OCCN3CCNC3=O)c2)cc1CCCCN (configuration not stated) | < 1 | > 75 µM | > 75 µM |  |  |  |  | 
 |  | CCCCCCCCCCCCCCCCOP(=O)([O-])OCC[N+](C)(C)C [MILTEFOSINE] |  |  |  | > 75 µM | > 125 | 0.6 µM |  | 
> 75 µM | 4.2 µM | C[n+]1nn(-c2ccc(-c3nc(-c4ccc(Oc5ccccc5)cc4)c(-c4ccccc4)s3)c(OCCN3CCNC3=O)c2)cc1CCCCN | > 6.1 | > 75 µM | 12.2 µM | 42.6 µM | 2.8 | 15 µM |  | 
> 75 µM | 2.1 µM | C[n+]1nn(-c2ccc(-c3nc(CCc4ccccc4)cs3)c(OCC3CCNCC3)c2)cc1CCCCN | > 2.6 | > 75 µM | 28.4 µM |  |  |  |  | 
 |  | NCCCCc1cn(-c2ccc(-c3nc(CCc4ccc(-c5ccccc5)cc4)cs3)c(OCCN3CCNC3=O)c2)nn1.O=C(O)C(F)(F)F |  |  |  | 40.5 µM | < 1 | 52.1 µM | 200 µg/mL | 

SMILES | IC50 [3] | IC50 [4] | selectivity ratio [1] | CC50 at 24 h [2] | EC50 [5] | CC50 at 72 h [6] | selectivity ratio [7] | EC50 [8] | solubility thermodynamic at 24 h [9] | further results
CC[n+]1nn(-c2ccc(-c3nc(CCc4ccc(-c5ccccc5)cc4)cs3)c(OCCN3CCNC3=O)c2)cc1CCCCN | 56.9 µM |  | > 5.6 | > 75 µM | 14 µM | 63.8 µM | 6.4 | 10 µM |  | 
C[n+]1nn(-c2ccc(-c3nc(CCc4ccccc4)cs3)c(OCCC3CCNCC3)c2)cc1CCCCN |  | 2.2 µM | < 1 | > 75 µM | > 75 µM |  |  |  |  | 
C[n+]1nn(-c2ccc(-c3nc(CCc4ccccc4)cs3)c(OCCN3CCNC3=O)c2)cc1CCCN |  | 42 µM | < 1 | > 75 µM | > 75 µM |  |  |  |  | 
C[n+]1nn(-c2ccc(-c3nc(CCc4ccccc4)cs3)c(OCCN3CCNC3=O)c2)cc1CCCCN.O=C(O)C(F)(F)F.O=S(=O)([O-])C(F)(F)F |  | 9.4 µM | > 1.1 | > 75 µM | 66.6 µM |  |  |  | > 15900 µg/mL | IC50 [12]: 26.9 µM; IC50 [13]: 18.7 µM; Kd [14]: 1 µM; IC50 [15]: 48.5 µM; Ki [16]: 7.3 µM
C[n+]1nn(-c2ccc(-c3nc(CCc4ccc(-c5ccccc5)cc4)cs3)c(OCCN3CCNC3=O)c2)cc1CCCN.O=C(O)C(F)(F)F.O=S(=O)([O-])C(F)(F)F | 45.4 µM |  | > 15.6 | > 75 µM | 4.8 µM | > 75 µM | > 10.3 | 7.3 µM | 21600 µg/mL | 
C[n+]1nn(-c2ccc(-c3nc(-c4ccccc4)cs3)c(OCCN3CCNC3=O)c2)cc1CCCCN |  | 20.3 µM | > 1.2 | > 75 µM | 62.4 µM |  |  |  |  | 
C[n+]1nn(-c2ccc(-c3nc(CCc4ccc5ccccc5c4)cs3)c(OCCN3CCNC3=O)c2)cc1CCCCN.O=C(O)C(F)(F)F.O=S(=O)([O-])C(F)(F)F | > 75 µM |  | > 5.8 | > 75 µM | 12.9 µM | > 75 µM | > 2.8 | 27 µM | 23500 µg/mL | IC50 [12]: 5.1 µM; IC50 [13]: 4.2 µM; IC50 [15]: 9.2 µM
C[n+]1nn(-c2ccc(-c3nc(-c4ccccc4)c(-c4ccccc4)s3)c(OCCN3CCNC3=O)c2)cc1CCCCN |  | 3.9 µM | > 5.8 | > 75 µM | 12.9 µM | > 75 µM |  | 73.8 µM |  | 
